From ChEMBL document CHEMBL4689842, “EUbOPEN Chemogenomics Library wave 1” (2021)

Test system: HEK-293T
Assay: Multiplex assay against HEK293T;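 as to Population Tubulin-Different-Phenotype (%): share of the cells with healthy nuclei that show this phenotype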
Assay type: toxicity, cell-based
Settings: human
How it was run: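 Live cells carried four stains from seeding: Hoechst33342, BioTracker Green Microtubule Cytoskeleton Dye, MitoTracker Red and Annexin V Alexa Fluor 680. They were imaged on a CQ1 microscope at 37°C and 5% CO2 after compound addition. Using CellPathfinder machine-learning gating, cells were split into Hoechst high-intensity objects or normal cells, normal cells into healthy, pyknosed or fragmented nuclei, and pyknosed cells into mitotic or apoptotic; tubulin, mitochondrial-mass and membrane-permeability phenotypes are per cents of healthy-nucleus cells.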

[1] = 12 h, 1 µM, compound concentration 1 uM, replicate 1
[2] = 12 h, 1 µM, compound concentration 1 uM, replicate 2
[3] = 12 h, 10 µM, compound concentration 10 uM, replicate 1
[4] = 12 h, 10 µM, compound concentration 10 uM, replicate 2
[5] = 24 h, 1 µM, compound concentration 1 uM, replicate 1
[6] = 24 h, 1 µM, compound concentration 1 uM, replicate 2
[7] = 24 h, 10 µM, compound concentration 10 uM, replicate 1
[8] = 24 h, 10 µM, compound concentration 10 uM, replicate 2

## Cc1cn(-c2cc(NC(=O)c3ccc4c(c3)CN(c3cncnc3)C[C@@H]4C)cc(C(F)(F)F)c2)cn1
[1]
  Population Apoptotic (%): 15%
  Population Fragmented Nuclei (%): 25%
  Population Healthy Nuclei (%): 52%
  Population Hoechst High Intensity Objects (%): 20%
  Population Membrane Permeable-Phenotype (%): 5%
  Population Mitochondria Different-Phenotype (%): 6%
  Population Mitotic Cells (%): 84%
  Population Normal (%): 79%
  Population Pyknosed Nuclei (%): 22%
  Population Tubulin-Different-Phenotype (%): 4%
  Total Cell Count: 536
[2]
  Population Apoptotic (%): 8%
  Population Fragmented Nuclei (%): 6%
  Population Healthy Nuclei (%): 87%
  Population Hoechst High Intensity Objects (%): 3%
  Population Membrane Permeable-Phenotype (%): 2%
  Population Mitochondria Different-Phenotype (%): 8%
  Population Mitotic Cells (%): 91%
  Population Normal (%): 96%
  Population Pyknosed Nuclei (%): 5%
  Total Cell Count: 1397
[3]
  Population Apoptotic (%): 17%
  Population Fragmented Nuclei (%): 17%
  Population Healthy Nuclei (%): 62%
  Population Hoechst High Intensity Objects (%): 13%
  Population Membrane Permeable-Phenotype (%): 12%
  Population Mitochondria Different-Phenotype (%): 6%
  Population Mitotic Cells (%): 82%
  Population Normal (%): 86%
  Population Pyknosed Nuclei (%): 20%
  Population Tubulin-Different-Phenotype (%): 37%
  Total Cell Count: 653
[4]
  Population Apoptotic (%): 16%
  Population Fragmented Nuclei (%): 5%
  Population Healthy Nuclei (%): 88%
  Population Hoechst High Intensity Objects (%): 4%
  Population Membrane Permeable-Phenotype (%): 5%
  Population Mitochondria Different-Phenotype (%): 24%
  Population Mitotic Cells (%): 83%
  Population Normal (%): 95%
  Population Pyknosed Nuclei (%): 5%
  Population Tubulin-Different-Phenotype (%): 40%
  Total Cell Count: 1483
[5]
  Population Apoptotic (%): 23%
  Population Fragmented Nuclei (%): 16%
  Population Healthy Nuclei (%): 72%
  Population Hoechst High Intensity Objects (%): 15%
  Population Membrane Permeable-Phenotype (%): 9%
  Population Mitochondria Different-Phenotype (%): 3%
  Population Mitotic Cells (%): 76%
  Population Normal (%): 84%
  Population Pyknosed Nuclei (%): 11%
  Population Tubulin-Different-Phenotype (%): 3%
  Total Cell Count: 545
[6]
  Population Apoptotic (%): 6%
  Population Fragmented Nuclei (%): 15%
  Population Healthy Nuclei (%): 81%
  Population Hoechst High Intensity Objects (%): 2%
  Population Membrane Permeable-Phenotype (%): 5%
  Population Mitochondria Different-Phenotype (%): 2%
  Population Mitotic Cells (%): 93%
  Population Normal (%): 97%
  Population Pyknosed Nuclei (%): 2%
  Population Tubulin-Different-Phenotype (%): 5%
  Total Cell Count: 2221
[7]
  Population Apoptotic (%): 15%
  Population Fragmented Nuclei (%): 16%
  Population Healthy Nuclei (%): 73%
  Population Hoechst High Intensity Objects (%): 12%
  Population Membrane Permeable-Phenotype (%): 29%
  Population Mitochondria Different-Phenotype (%): 6%
  Population Mitotic Cells (%): 84%
  Population Normal (%): 87%
  Population Pyknosed Nuclei (%): 10%
  Population Tubulin-Different-Phenotype (%): 54%
  Total Cell Count: 740
[8]
  Population Apoptotic (%): 8%
  Population Fragmented Nuclei (%): 12%
  Population Healthy Nuclei (%): 84%
  Population Hoechst High Intensity Objects (%): 3%
  Population Membrane Permeable-Phenotype (%): 14%
  Population Mitochondria Different-Phenotype (%): 7%
  Population Mitotic Cells (%): 91%
  Population Normal (%): 96%
  Population Pyknosed Nuclei (%): 3%
  Population Tubulin-Different-Phenotype (%): 55%
  Total Cell Count: 2031
